Experimental data published in PMC8985159 (RSC Chemical Biology, 2022).
Read-outs that look alike come from different tables or passages of the source.

Key:
[1] = biological target: T1, N-terminally labelled Nluc-Sirt2 fusion protein (Homo sapiens, UniProt Q8IXJ6); assay: NanoBRET assay, N-terminal Nluc-Sirt2 fusion in HEK293T cells
T1 sequence (Q8IXJ6 50-356): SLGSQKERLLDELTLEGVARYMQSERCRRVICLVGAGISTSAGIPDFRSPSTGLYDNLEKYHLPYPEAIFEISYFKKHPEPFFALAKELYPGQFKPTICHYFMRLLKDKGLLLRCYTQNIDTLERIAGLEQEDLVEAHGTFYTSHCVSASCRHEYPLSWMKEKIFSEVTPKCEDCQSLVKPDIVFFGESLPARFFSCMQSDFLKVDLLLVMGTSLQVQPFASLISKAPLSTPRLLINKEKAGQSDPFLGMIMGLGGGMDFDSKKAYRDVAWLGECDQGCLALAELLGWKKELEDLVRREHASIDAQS

Sirt2 = biological target: T2, Sirt2 (Homo sapiens, UniProt Q8IXJ6); conditions: read-out: In vitro Sirt2 activity assay IC50; cited from earlier work
T2 sequence (Q8IXJ6 56-356): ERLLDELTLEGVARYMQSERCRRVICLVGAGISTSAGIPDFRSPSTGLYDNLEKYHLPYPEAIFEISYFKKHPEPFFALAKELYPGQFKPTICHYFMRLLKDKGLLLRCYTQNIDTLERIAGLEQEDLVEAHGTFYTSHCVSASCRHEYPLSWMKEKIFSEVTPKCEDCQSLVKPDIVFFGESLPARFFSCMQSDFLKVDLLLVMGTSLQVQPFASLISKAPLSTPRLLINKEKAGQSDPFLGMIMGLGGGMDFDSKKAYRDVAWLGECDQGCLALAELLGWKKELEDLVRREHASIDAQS

Sirt1_134-747 = biological target: T3, Sirt1_134-747 (Homo sapiens, UniProt Q96EB6); assay: Sirtuin deacetylation activity assay; type: biochemical
T3 sequence (Q96EB6 134-747): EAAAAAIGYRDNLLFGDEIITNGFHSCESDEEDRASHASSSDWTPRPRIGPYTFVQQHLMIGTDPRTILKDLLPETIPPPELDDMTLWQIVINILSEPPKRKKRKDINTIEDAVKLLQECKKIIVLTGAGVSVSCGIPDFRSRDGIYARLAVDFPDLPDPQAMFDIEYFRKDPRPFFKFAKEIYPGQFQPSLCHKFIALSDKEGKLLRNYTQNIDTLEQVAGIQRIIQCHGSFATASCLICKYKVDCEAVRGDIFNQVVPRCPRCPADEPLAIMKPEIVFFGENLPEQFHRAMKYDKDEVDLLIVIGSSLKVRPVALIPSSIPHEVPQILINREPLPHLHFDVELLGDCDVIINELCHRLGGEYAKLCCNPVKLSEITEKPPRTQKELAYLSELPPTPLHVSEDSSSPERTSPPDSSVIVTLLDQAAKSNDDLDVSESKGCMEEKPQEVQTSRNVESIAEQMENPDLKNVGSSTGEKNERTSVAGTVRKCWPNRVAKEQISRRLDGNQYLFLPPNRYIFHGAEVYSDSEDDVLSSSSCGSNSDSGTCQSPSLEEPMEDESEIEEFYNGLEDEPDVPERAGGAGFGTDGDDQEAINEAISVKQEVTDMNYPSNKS

Sirt3_118-395 = biological target: T4, Sirt3_118-395 (Homo sapiens, UniProt Q9NTG7); assay: Sirtuin deacetylation activity assay; type: biochemical
T4 sequence (Q9NTG7 118-395): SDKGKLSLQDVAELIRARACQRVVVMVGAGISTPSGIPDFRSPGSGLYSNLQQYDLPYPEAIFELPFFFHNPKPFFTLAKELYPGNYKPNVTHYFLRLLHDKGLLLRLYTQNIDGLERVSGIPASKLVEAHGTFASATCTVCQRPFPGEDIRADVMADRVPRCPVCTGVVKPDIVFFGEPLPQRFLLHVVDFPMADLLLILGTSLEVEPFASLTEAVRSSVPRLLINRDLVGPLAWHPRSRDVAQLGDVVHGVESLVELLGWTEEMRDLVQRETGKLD

PC-3M-luc cells = assay: Migration assay; type: cell-based, human; conditions: Homo sapiens, read-out: migration inhibition
human recombinant HDAC1 = human recombinant HDAC1 (Homo sapiens, UniProt Q13547); assay: HDAC1 activity assay; type: biochemical
Chain of human recombinant HDAC1 (Q13547 whole entry): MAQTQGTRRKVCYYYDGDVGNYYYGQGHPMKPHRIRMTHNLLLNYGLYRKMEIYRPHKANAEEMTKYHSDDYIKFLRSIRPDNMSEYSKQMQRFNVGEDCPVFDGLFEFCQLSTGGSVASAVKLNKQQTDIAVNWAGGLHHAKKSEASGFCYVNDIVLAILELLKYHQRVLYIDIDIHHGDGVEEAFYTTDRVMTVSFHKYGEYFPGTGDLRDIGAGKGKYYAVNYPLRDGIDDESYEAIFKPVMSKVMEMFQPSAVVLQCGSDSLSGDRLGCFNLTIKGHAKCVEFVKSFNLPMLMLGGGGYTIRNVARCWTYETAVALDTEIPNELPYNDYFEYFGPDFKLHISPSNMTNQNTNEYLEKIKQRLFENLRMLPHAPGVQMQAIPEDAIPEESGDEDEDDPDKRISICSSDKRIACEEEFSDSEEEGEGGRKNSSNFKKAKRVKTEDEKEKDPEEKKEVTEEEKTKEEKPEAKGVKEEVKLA
In short: (§1)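 Enzyme was incubated with serially diluted test compound in DMSO and ZMAL (added from a 126 μM solution) for 90 min at 37 °C. Stop solution (33 μM trichostatin A, 6 mg/mL trypsin) was added, followed by 30 min at 37 °C. Fluorescence read at Ex 390 / Em 460 nm.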

Sirt2_56-356 [2] = biological target: T5, Sirt2_56-356 (Homo sapiens, UniProt Q8IXJ6); assay: Fluorescence polarization assay; type: binding
T5 sequence (Q8IXJ6 56-356): T2 sequence (Q8IXJ6 56-356)

Sirt2_56-356 [3] = biological target: T5, Sirt2_56-356; assay: Sirt2 demyristoylation activity assay; type: biochemical
Sirt2_56-356 [4] = biological target: T5, Sirt2_56-356; assay: Sirtuin deacetylation activity assay; type: biochemical
human recombinant HDAC6 = biological target: T6, human recombinant HDAC6 (Homo sapiens, UniProt Q9UBN7); assay: HDAC6 activity assay; type: biochemical
T6 sequence (Q9UBN7 1-1215): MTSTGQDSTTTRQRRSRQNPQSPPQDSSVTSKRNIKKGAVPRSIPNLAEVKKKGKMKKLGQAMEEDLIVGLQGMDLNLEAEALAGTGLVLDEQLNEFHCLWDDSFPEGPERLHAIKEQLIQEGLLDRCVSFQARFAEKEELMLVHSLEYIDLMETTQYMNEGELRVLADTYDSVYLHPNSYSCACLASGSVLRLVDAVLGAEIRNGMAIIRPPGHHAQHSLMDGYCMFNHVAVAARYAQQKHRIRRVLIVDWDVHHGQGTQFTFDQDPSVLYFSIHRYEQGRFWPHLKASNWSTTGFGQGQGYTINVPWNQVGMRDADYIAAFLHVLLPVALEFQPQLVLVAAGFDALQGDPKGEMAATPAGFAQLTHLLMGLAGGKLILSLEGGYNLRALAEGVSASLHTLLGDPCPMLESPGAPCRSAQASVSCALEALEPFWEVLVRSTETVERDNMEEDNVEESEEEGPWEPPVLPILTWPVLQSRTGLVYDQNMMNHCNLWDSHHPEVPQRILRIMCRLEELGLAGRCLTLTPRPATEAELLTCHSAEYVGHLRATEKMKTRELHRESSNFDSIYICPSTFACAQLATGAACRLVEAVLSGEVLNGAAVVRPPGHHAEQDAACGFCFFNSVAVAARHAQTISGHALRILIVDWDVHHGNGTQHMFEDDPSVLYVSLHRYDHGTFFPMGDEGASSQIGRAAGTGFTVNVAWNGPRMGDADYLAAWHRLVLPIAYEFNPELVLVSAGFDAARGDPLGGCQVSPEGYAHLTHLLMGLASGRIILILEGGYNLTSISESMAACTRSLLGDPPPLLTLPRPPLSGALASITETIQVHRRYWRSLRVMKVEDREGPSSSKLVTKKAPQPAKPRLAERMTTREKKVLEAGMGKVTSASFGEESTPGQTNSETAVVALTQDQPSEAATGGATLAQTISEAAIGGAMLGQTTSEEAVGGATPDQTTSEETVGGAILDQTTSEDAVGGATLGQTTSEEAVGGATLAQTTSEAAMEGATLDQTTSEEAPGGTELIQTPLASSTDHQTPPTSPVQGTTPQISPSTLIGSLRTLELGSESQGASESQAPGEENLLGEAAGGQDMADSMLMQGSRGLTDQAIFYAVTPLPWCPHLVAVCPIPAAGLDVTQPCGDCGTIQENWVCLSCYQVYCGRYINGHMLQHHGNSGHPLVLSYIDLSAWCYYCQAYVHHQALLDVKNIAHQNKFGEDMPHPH
In short: as §1

[5] = tested on: α-tubulin acetylation in PC-3M-luc cells; assay: Acetylation levels of α-tubulin by immunofluorescence; type: cell-based, human; conditions: 20 μM, 5 hours
In short: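 PC-3M-luc cells were plated at 20 000 per well, incubated overnight at 37 °C and 5% CO2, then exposed to 20 μM test compound for 5 h. They were fixed in 4% PFA for 8–10 min at RT and extracted with PBS/0.1% Triton X-100. Blocking used PBS/0.1% Triton/5% FCS. […] Read-out was immunofluorescence microscopy.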

[6] = tracer 13 2 μM, HEK293T, 2 h, mean ± SD

Row | IC50 ([1]; read-out: NanoBRET assay IC50, tracer 13 2 μM, HEK293T, 2 h, mean ± SD) [µM] | IC50 (Sirt1_134-747) [µM] | NanoBRET assay IC50 [1, 6] | IC50 (Sirt3_118-395) [µM] | IC50 (human recombinant HDAC1) [µM] | Sirt2 binding in the FP assay compared to SirReal2 (in words) (Sirt2_56-356 [2]) | inhibition at 20 µM (Sirt2_56-356 [3]; read-out: Sirt2 Demyr. percentage of inhibition) [%] | IC50 (Sirt2_56-356 [4]; Sirt2 Deacet. IC50, mean ± SD) [nM] | IC50 (human recombinant HDAC6) [µM] | IC50 (Sirt2_56-356 [3]) [µM] | decreased potency compared to the positive control SirReal2 (Sirt2_56-356 [4]; Sirt2 deacetylation) | IC50 [1] [µM] | IC50 (Sirt2_56-356 [4]; In vitro Sirt2 activity assay IC50, Table 2) [nM] | SMILES | IC50 (Sirt2) [µM] | inhibition at 10 µM (PC-3M-luc cells) [%] | acetylation levels of α-tubulin [5]
1 | 5.2 ± 0.2 | – | – | – | – | – | – | – | – | – | – | – | – | O=C(NCc1cccnc1)c1ccc2c(c1)C1C3CCC(C3)C1C(c1ccccc1)N2 (stereo not shown) [AEM2, reference compound] | 3.8 | – | –
2 | – | > 100 | did not detect cellular Sirt2 binding | > 100 | > 100 | weaker binding | 23.2 | 460 ± 210 | > 100 | – | – | – | – | CCCCCCCC(=O)Nc1ncc(Cc2cccc(OCc3cn(CCOC)nn3)c2)s1 [Compound 5] | – | 35 | –
3 | – | > 100 | did not detect cellular Sirt2 binding | > 100 | > 100 | weaker binding | – | 620000 ± 72000 | > 100 | > 100 | more than 1000 fold | – | – | COCCn1cc(COc2cccc(Cc3cnc(NC(=O)CSc4nc(-c5ccccc5)cc(-c5ccccc5)n4)s3)c2)nn1 [Compound 7] | – | – | Only weak effects
4 | – | > 100 | – | > 100 | > 100 | – | – | – | > 100 | 3.9 ± 0.2 | – | 1 ± 0.05 | 160 ± 20 | Cc1cc(C)nc(SCC(=O)Nc2ncc(Cc3cccc(OCc4cn(Cc5ccccc5C)nn4)c3)s2)n1 [Compound 8] | – | – | –
